Assay results taken from ChEMBL document CHEMBL1121556, “Structure-activity relationships in a series of newly synthesized 1-amino-substituted ellipticine derivatives” (J Med Chem, 1980).
Values belong to the molecule of their own block, whether it stands above or below them.

Experiments:
[1] = tested on: Friend leukemia cells (Mus musculus); experiment: In vitro concentration required for growth inhibition of murine Friend leukemia cell; conditions: read-out: ID50 (the source's name)
[2] = tested on: Mus musculus; experiment: In vivo antitumor activity on L1210 leukemia cells at the dose 2.5 mg/kg administered intraperitoneally 1 day after 10 e5 L1210 leukemia cells and range of deaths; type: functional; conditions: route intraperitoneal
[3] = tested on: Mus musculus; experiment: In vivo leukemia cells at the dose 2.5 mg/kg administered intraperitoneally 1 day after 10 e5 L1210 leukemia cells and Mean survival time; type: functional; conditions: route intraperitoneal
[4] = tested on: Mus musculus; experiment: In vivo evaluation of antitumor activity on L1210 leukemia cells at the dose 2.5 mg/kg administered intraperitoneally 1 day after 10 e5 L1210 leukemia cells and increase in life span; type: functional; conditions: L1210, ip, 24 h, route intraperitoneal
[5] = tested on: Mus musculus; experiment: In vivo acute toxicity (lethal dose) against mice by intraperitoneal administration; type: organism-based; conditions: ip
Summary of the method: (§1)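 Mice (ICFW, C3H or B6D2 F1; 6-8 weeks; 22-24 g) in five groups of six. Drug dissolved in acidified saline (equimolar acetic acid) and given as a single ip or iv dose of 2, 5, 10, 25 or 50 mg/kg. Mortality observed over 30 days to set the lethal dose (LD100) and the highest nonlethal dose (LD0).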

[6] = tested on: Mus musculus; experiment: In vivo acute toxicity (nonlethal dose) against mice by intraperitoneal administration; type: organism-based; conditions: ip
Summary of the method: as §1

[7] = tested on: Mus musculus; experiment: In vivo antitumor activity on L1210 leukemia cells at the dose 15 mg/kg administered intraperitoneally 1 day after 10 e5 L1210 leukemia cells and range of deaths; type: functional; conditions: route intraperitoneal
[8] = tested on: Mus musculus; experiment: In vivo evaluation of antitumor activity on L1210 leukemia cells at the dose 15 mg/kg administered intraperitoneally 1 day after 10 e5 L1210 leukemia cells and increase in life span; type: functional; conditions: L1210, ip, 24 h, route intraperitoneal
[9] = tested on: Mus musculus; experiment: In vivo evaluation of antitumor activity on L1210 leukemia cells at the dose 15 mg/kg administered intraperitoneally 1 day after 10 e5 L1210 leukemia cells and Mean survival time; type: functional; conditions: route intraperitoneal
[10] = tested on: Nucleic Acid; experiment: B app constant towards DNA; type: nucleic-acid assay; conditions: Bos taurus
Summary of the method: (§2)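 Association constants for DNA binding were derived from absorption changes of calf thymus DNA at 6 × 10^-7 M, expressed as mononucleotide concentration. The buffer was 50 mM Tris-HCl, pH 7.4, with 0.1 M NaCl.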

[11] = tested on: Nucleic Acid; experiment: (§3) Apparent association constant towards DNA at concentration of 10e-7/M; type: nucleic-acid assay; conditions: Bos taurus
Summary of the method: as §2

[12] = tested on: Mus musculus; experiment: In vivo evaluation for the antitumor activity on L1210 leukemia cells at the dose 2.5 mg/kg administered intraperitoneally 1 day after 10 e5 L1210 leukemia cells and increase in life span; type: functional; conditions: L1210, ip, 24 h, route intraperitoneal
[13] = tested on: Mus musculus; experiment: In vivo evaluation for the antitumor activity on L1210 leukemia cells at the dose 2.5 mg/kg administered intraperitoneally 1 day after 10 e5 L1210 leukemia cells and Mean survival time; type: functional; conditions: route intraperitoneal
[14] = tested on: Mus musculus; experiment: In Vivo antitumor activity on grafted tumor friend cells at the dose 2.5 mg/kg and decrease in intravenous 10 e 6 cells and median survival time; type: functional
Summary of the method: (§4)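 Friend tumor cells, 10^6, injected iv into syngeneic mice. Mice randomized in groups of 16. Drug dissolved in acidified saline (equimolar acetic acid) and given as a single iv dose 3 days after inoculation. Median survival time recorded. %ILS = (treated median survival − control median survival)/control median survival × 100.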

[15] = tested on: Mus musculus; experiment: In Vivo evaluation for the antitumor activity on grafted tumor friend cells at the dose 2.5 mg/kg and Increase in the life span; type: functional
Summary of the method: as §4

[16] = tested on: Mus musculus; experiment: In vivo acute toxicity (lethal dose) against mice by intravenous administration; type: organism-based
Summary of the method: as §1

[17] = tested on: Mus musculus; experiment: In vivo acute toxicity (nonlethal dose) against mice by intravenous administration; type: organism-based
Summary of the method: as §1

[18] = tested on: Mus musculus; experiment: In vivo evaluation of antitumor activity on L1210 leukemia cells at the dose 5 mg/kg administered intraperitoneally 1 day after 10 e5 L1210 leukemia cells and Mean survival time; type: functional; conditions: route intraperitoneal
[19] = tested on: Mus musculus; experiment: In vivo antitumor activity on L1210 leukemia cells at the dose 5 mg/kg administered intraperitoneally 1 day after 10 e5 L1210 leukemia cells and range of deaths; type: functional; conditions: route intraperitoneal
[20] = tested on: Mus musculus; experiment: In vivo evaluation of antitumor activity on L1210 leukemia cells at the dose 5 mg/kg administered intraperitoneally 1 day after 10 e5 L1210 leukemia cells and increase in life span;; type: functional; conditions: L1210, ip, 24 h, route intraperitoneal
[21] = tested on: Mus musculus; experiment: In Vivo antitumor activity on grafted tumor friend cells at the dose 5 mg/kg and decrease in intravenous 10 e 6 cells and median survival time; type: functional
Summary of the method: as §4

[22] = tested on: Mus musculus; experiment: In Vivo evaluation for the antitumor activity on grafted tumor friend cells at the dose 5 mg/kg and Increase in the life span; type: functional
Summary of the method: as §4

[23] = tested on: Mus musculus; experiment: In Vivo antitumor activity on grafted tumor friend cells at the dose 5 mg/kg and decrease in intravenous 10 e 6 cells and median survival time was determined; type: functional
Summary of the method: as §4

[24] = tested on: Mus musculus; experiment: In vivo evaluation of antitumor activity on L1210 leukemia cells at the dose 5 mg/kg administered intraperitoneally 1 day after 10 e5 L1210 leukemia cells and Mean survival time; conditions: route intraperitoneal
[25] = tested on: Mus musculus; experiment: In Vivo evaluation for the antitumor activity on grafted tumor friend cells at the dose 20 mg/kg and Increase in the life span was determined; type: functional
Summary of the method: as §4

[26] = tested on: Mus musculus; experiment: In vivo evaluation of antitumor activity on L1210 leukemia cells at the dose 15 mg/kg administered intraperitoneally 1 day after 10 e5 L1210 leukemia cells and increase in life span;(P<0.001); type: functional; conditions: L1210, ip, 24 h, route intraperitoneal
[27] = tested on: Nucleic Acid; experiment: as §3; type: nucleic-acid assay; conditions: Bos taurus; remark: listed apart in the source
Summary of the method: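 Apparent association constant from absorption changes of 6 × 10^-7 M calf thymus DNA (as mononucleotide concentration) in 50 mM Tris-HCl, pH 7.4, 0.1 M NaCl.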

[28] = tested on: Nucleic Acid; experiment: Apparent association constant towards DNA at concentration of 10e-7/M.; type: nucleic-acid assay; conditions: Bos taurus
Summary of the method: as §2

Compound: Cc1c2ccnc(NCCN(C)C)c2cc2c1[nH]c1ccc(O)cc12
IC50 [1]: 30 nM | Range of deaths [2]: 20 days | MST [3]: 16 days | ILS at 2.5 mg/kg [4]: 26% | LD100 [5]: 5 mg/kg | LD0 [6]: 2.5 mg/kg

Compound: CCN(CC)CCCC(C)Nc1nccc2c(C)c3[nH]c4ccc(OC)cc4c3cc12 (configuration not stated)
IC50 [1]: 500 nM | Range of deaths [7]: 14 days | ILS at 15 mg/kg [8]: 8.7% | MST [9]: 12.5 days | LD100 [5]: 30 mg/kg | LD0 [6]: 1.5 mg/kg

Compound: CCN(CC)CCCNc1nccc2c(C)c3[nH]c4ccc(O)cc4c3c(C)c12
ILS at 2.5 mg/kg [12]: 57.1% | MST [13]: 16.4 days | Bapp [10]: 0.16 | IC50 [1]: 30 nM | MST [14]: 11.4 days | Range of deaths [2]: 19 days | ILS at 2.5 mg/kg [15]: 34.1% | LD100 [5]: 7 mg/kg | LD100 [16]: 7 mg/kg | LD0 [6]: 2.5 mg/kg | LD0 [17]: 2 mg/kg | K app [11]: 2e+07 M⁻¹

Compound: CCN(CC)CCCNc1nccc2c(C)c3[nH]c4ccc(OCc5ccccc5)cc4c3c(C)c12
IC50 [1]: 1000 nM

Compound: COc1ccc2[nH]c3c(C)c4ccnc(NCCCN5CCN(CCCN)CC5)c4cc3c2c1
IC50 [1]: 200 nM | LD100 [5]: 50 mg/kg | LD100 [16]: 2.5 mg/kg | LD0 [6]: 25 mg/kg | LD0 [17]: < 1 mg/kg

Compound: COc1ccc2[nH]c3c(C)c4ccnc(NCCN)c4cc3c2c1
MST [18]: 13.8 days | Range of deaths [19]: 20 days | Bapp [10]: 0.135 | IC50 [1]: 100 nM | ILS at 5 mg/kg [20]: 8.7% | MST [21]: 10.1 days | ILS at 5 mg/kg [22]: 18.8% | LD100 [5]: 10 mg/kg | LD0 [6]: 5 mg/kg | K app [11]: 3.3e+07 M⁻¹

Compound: Cc1c2cc[n+](C)cc2c(C)c2c1[nH]c1ccc(O)cc12 [ELLIPTINIUM]
IC50 [1]: 300 nM

Compound: CCN(CC)CCCNc1nccc2c(C)c3[nH]c4ccc(O)cc4c3cc12
MST [23]: 11 days | MST [24]: 16 days | Bapp [10]: 0.11 | IC50 [1]: 20 nM | ILS at 20 mg/kg [25]: 29.4% | Range of deaths [7]: 18 days | ILS at 15 mg/kg [26]: 49.5% | LD100 [5]: 15 mg/kg | LD100 [16]: 15 mg/kg | K app [27]: 3.7e+07 M⁻¹ | LD0 [6]: 5 mg/kg | LD0 [17]: 5 mg/kg

More lines, now with the values ahead:

Bapp [10]: 0.11 | IC50 [1]: 800 nM | K app [11]: 2.8e+07 M⁻¹
Compound: COc1ccc2[nH]c3c(C)c4ccnc(NCCN(C)C)c4cc3c2c1

IC50 [1]: 300 nM
Compound: Cc1c2ccnc(NCCCN)c2cc2c1[nH]c1ccc(OCc3ccccc3)cc12

IC50 [1]: 2000 nM
Compound: COc1ccc2[nH]c3c(C)c4ccnc(Nc5ccc(NS(C)(=O)=O)cc5)c4cc3c2c1

IC50 [1]: 30000 nM
Compound: COc1ccc2[nH]c3c(C)c4ccnc(N5CCCCC5)c4cc3c2c1

Bapp [10]: 0.11 | IC50 [1]: 800 nM | K app [28]: 3.5e+07 M⁻¹
Compound: COc1ccc2[nH]c3c(C)c4ccnc(NCCCCCCN)c4cc3c2c1
